Columns and labels:
Thromboxane-A synthase = target: T1, Thromboxane-A synthase (Homo sapiens, UniProt P24557); test: Inhibitory activity against human Thromboxane A2 synthase
T1 sequence (P24557 whole entry): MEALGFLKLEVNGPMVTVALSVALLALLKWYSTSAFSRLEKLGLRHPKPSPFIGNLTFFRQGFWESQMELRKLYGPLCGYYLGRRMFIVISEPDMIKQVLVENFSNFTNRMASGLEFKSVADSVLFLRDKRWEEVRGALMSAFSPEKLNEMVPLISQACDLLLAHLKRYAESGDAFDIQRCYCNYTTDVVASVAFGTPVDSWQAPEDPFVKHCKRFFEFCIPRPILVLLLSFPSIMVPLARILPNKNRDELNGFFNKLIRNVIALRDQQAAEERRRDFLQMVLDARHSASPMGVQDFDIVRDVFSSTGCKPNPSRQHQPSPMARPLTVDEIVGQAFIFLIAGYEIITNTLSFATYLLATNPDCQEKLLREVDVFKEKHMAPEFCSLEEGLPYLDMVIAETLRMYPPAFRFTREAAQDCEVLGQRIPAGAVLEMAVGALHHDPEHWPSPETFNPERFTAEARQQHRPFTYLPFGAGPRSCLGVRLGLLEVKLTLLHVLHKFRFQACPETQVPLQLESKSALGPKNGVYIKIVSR
Method in brief: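 Human platelet microsomal preparation incubated with (14C)arachidonic acid; thromboxane synthase inhibition read as reduced TxB₂ formation; IC50.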

Homo sapiens [1] = species on record: Homo sapiens; test: Inhibitory activity against U-46,619-induced aggregation of washed human platelets.; assay type: functional
Method in brief: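 Aspirin-treated, washed human platelets stimulated with U 46619 (stable PGH₂/TxA₂ mimic); aggregation inhibition measured; IC50.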

Oryctolagus cuniculus [2] = species on record: Oryctolagus cuniculus; test: Antagonist activity against contraction of rabbit aortic strips; (agonist activity was observed at 10e-5-10e-7M); assay type: functional, Aorta
Method in brief: (§1)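 Thoracic aorta segments (~3 cm) from anesthetized male New Zealand rabbits (1.4–2.4 kg), cleaned of fat; 2.0 g preload, 1 h equilibration. Contraction evoked by U 46619 (3 × 10⁻⁹ M) to plateau (20 min), then washed back to baseline. IC50 from a single determination.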

Homo sapiens [3] = species on record: Homo sapiens; test: Antagonist activity against U-46,619-induced aggregation of platelet rich plasma (PRP); assay type: functional
Method in brief: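 Human platelet-rich plasma stimulated with U 46619; aggregation inhibition measured; IC50.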

[4] = Ratio of platelet rich plasma to that of washed platelets
Oryctolagus cuniculus [5] = species on record: Oryctolagus cuniculus; test: Antagonist activity against contraction of rabbit aortic strips; assay type: functional; settings: Aorta; method in brief: as §1

SMILES | IC50 (Thromboxane-A synthase) | IC50 (Homo sapiens [1]) | IC50 (Oryctolagus cuniculus [2]) | IC50 (Homo sapiens [3]) | IC50 (Oryctolagus cuniculus [5]) | Ratio [4]
NC(=O)CCCCCC(CNS(=O)(=O)c1ccccc1)c1cccnc1 (stereo not drawn) | > 10000 nM | > 10000 nM | – | – | – | –
COC(=O)CCCCCC(CNS(=O)(=O)c1ccccc1)c1cccnc1 (stereo not drawn) | > 10000 nM | > 10000 nM | – | – | – | –
O=C(O)CCCCCC(CNS(=O)(=O)c1ccc([N+](=O)[O-])cc1)c1cccnc1 (stereo not drawn) | 120 nM | 70 nM | – | – | – | –
COc1ccc(S(=O)(=O)NCC(CCCCCC(=O)O)c2cccnc2)cc1 (stereo not drawn) | 940 nM | 300 nM | – | – | – | –
Cc1ccccc1S(=O)(=O)NCC(CCCCCC(=O)O)c1cccnc1 (stereo not drawn) | 200 nM | 380 nM | – | – | – | –
Cc1ccc(S(=O)(=O)NCC(CCCCCC(=O)O)c2cccnc2)cc1 (stereo not drawn) | 50 nM | 200 nM | – | – | – | –
O=C(O)CCCCCC(CNS(=O)(=O)c1ccc(C(=O)O)cc1)c1cccnc1 (stereo not drawn) | > 10000 nM | > 10000 nM | – | – | – | –
Cl.O=C(O)CCCCCC(CNS(=O)(=O)c1ccc(Cl)c(Cl)c1)c1cccnc1 (stereo not drawn) | 40 nM | 80 nM | – | 2500 nM | 1000 nM | 32
Cl.O=C(O)CCCCCC(CNS(=O)(=O)c1ccccc1)c1cccnc1 (stereo in doubt; 6) | 210 nM | 250 nM | – | 2100 nM | 400 nM | 8.2
O=C(O)CCCCCC(CNS(=O)(=O)c1ccccc1)c1cccnc1 (stereo in doubt; 25) | > 10000 nM | 250 nM | – | – | – | –
O=C(O)COc1ccc(CCNS(=O)(=O)c2ccccc2)cc1 [SULOTROBAN] | – | 1500 nM | – | 4000 nM | – | 2.6

More lines, main results first:

IC50 (Thromboxane-A synthase) | IC50 (Homo sapiens [1]) | IC50 (Oryctolagus cuniculus [2]) | IC50 (Homo sapiens [3]) | IC50 (Oryctolagus cuniculus [5]) | SMILES | Ratio [4]
> 10000 nM | > 10000 nM | – | – | – | CN(CC(CCCCCC(=O)O)c1cccnc1)S(=O)(=O)c1ccc(Cl)cc1 (stereo not drawn) | –
77 nM | 80 nM | – | – | – | O=C(O)CCCCC(CNS(=O)(=O)c1ccc(Cl)cc1)c1cccnc1 (stereo not drawn) | –
240 nM | 10 nM | Agonist | 200 nM | – | Cl.O=C(O)CCCCCCC(CNS(=O)(=O)c1ccc(Cl)cc1)c1cccnc1 (stereo not drawn) | 20
– | – | Agonist | 600 nM | – | Cl.O=C(O)CCCCCC(CNS(=O)(=O)c1ccc(Cl)cc1)c1cccnc1 (stereo not drawn) | 30
2000 nM | > 10000 nM | – | – | – | O=C(O)CCCC(CNS(=O)(=O)c1ccc(Cl)cc1)c1cccnc1 (stereo not drawn) | –

Source: ChEMBL document CHEMBL1126260, “Thromboxane receptor antagonism combined with thromboxane synthase inhibition. 2. Synthesis and biological activity of 8-(benzenesulfonamido)-7-(3-pyridinyl)octaonic acid and related compounds” (J Med Chem, 1992)
